Data taken from ChEMBL document CHEMBL3627606, “Development of Novel, CNS Penetrant Positive Allosteric Modulators for the Metabotropic Glutamate Receptor Subtype 1 (mGlu1), Based on an N-(3-Chloro-4-(1,3-dioxoisoindolin-2-yl)phenyl)-3-methylfuran-2-carboxamide Scaffold, That Potentiate Wild Type and Mutant mGlu1 Receptors Found in …” (J Med Chem, 2015).

Columns and labels:
[1] = target: T1, Metabotropic glutamate receptor 1 (Homo sapiens, UniProt Q13255); assay: Positive allosteric modulation of human mGlu1 receptor in HEK293 cells assessed as potentiation of glutamate-induced calcium mobiliztion by Fluo-4AM dye based fluorescence analysis; type: functional, cell-based
Target sequence in this assay (Q13255 whole entry): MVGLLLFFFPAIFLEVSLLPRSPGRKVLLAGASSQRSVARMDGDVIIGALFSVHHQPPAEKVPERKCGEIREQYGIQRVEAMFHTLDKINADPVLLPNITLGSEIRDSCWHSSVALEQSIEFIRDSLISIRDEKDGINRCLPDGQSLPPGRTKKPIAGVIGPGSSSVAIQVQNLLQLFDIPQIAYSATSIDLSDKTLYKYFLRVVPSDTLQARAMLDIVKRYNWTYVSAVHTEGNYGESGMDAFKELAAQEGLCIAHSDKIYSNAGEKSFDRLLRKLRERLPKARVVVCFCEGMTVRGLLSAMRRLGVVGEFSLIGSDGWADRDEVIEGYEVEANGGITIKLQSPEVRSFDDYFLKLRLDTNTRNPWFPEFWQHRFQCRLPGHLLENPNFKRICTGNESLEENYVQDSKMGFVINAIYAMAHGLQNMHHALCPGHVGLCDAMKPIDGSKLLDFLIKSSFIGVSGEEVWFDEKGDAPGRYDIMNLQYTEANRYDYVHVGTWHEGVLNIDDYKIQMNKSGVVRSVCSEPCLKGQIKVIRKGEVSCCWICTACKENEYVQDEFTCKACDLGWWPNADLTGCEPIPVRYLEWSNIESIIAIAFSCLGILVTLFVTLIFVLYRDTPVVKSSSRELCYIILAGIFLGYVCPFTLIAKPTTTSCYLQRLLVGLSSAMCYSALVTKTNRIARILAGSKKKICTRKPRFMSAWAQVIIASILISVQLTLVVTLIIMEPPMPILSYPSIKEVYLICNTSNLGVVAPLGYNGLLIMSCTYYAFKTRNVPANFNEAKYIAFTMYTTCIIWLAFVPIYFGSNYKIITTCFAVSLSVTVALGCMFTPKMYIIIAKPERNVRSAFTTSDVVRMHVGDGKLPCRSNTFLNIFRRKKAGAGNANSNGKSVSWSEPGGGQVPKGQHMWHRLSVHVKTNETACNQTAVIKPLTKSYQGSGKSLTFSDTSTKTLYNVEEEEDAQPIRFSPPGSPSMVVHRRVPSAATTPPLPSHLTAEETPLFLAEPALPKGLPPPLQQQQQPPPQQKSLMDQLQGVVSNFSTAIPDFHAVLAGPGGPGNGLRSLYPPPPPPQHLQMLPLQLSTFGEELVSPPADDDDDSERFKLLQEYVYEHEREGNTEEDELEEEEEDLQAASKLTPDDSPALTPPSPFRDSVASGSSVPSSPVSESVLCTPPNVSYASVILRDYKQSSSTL

[2] = target: T1, Metabotropic glutamate receptor 1; assay: Positive allosteric modulation of human mGlu1 receptor in HEK293 cells assessed as potentiation of glutamate-induced calcium mobiliztion by Fluo-4AM dye based fluorescence analysis relative to glutamate; type: functional, cell-based
Target sequence in this assay (Q13255 19-1194 limits assumed): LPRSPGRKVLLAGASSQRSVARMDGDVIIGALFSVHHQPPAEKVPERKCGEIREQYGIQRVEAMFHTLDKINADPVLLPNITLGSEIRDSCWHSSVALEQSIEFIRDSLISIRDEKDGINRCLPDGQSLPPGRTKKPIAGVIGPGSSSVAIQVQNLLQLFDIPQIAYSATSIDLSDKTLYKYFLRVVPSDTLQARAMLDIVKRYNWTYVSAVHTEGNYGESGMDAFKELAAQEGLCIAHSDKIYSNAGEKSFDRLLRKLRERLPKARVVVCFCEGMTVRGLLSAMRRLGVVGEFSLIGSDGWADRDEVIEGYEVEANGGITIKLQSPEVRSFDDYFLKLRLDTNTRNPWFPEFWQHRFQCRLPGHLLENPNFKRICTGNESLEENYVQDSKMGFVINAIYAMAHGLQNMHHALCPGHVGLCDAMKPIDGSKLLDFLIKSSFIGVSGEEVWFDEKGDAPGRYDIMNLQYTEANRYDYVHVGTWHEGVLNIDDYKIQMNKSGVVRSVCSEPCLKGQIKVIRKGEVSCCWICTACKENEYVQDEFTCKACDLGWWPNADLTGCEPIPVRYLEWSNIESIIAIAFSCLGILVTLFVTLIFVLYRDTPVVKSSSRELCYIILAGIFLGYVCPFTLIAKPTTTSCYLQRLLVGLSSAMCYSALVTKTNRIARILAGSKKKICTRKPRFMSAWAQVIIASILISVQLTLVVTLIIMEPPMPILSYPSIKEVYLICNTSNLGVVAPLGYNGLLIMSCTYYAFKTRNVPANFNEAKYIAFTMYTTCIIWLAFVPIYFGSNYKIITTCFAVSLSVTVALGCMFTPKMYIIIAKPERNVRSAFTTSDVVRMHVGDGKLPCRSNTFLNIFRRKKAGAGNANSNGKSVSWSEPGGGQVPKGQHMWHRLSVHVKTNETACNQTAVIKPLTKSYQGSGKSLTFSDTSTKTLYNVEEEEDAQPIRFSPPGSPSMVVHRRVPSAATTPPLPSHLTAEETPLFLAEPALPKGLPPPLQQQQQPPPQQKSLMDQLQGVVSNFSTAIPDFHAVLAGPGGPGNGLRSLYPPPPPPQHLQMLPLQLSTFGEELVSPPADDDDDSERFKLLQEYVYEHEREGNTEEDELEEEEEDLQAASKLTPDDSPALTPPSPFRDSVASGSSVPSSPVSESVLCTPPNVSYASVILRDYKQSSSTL

[3] = target: Metabotropic glutamate receptor 4 (Homo sapiens, UniProt Q14833); assay: Positive allosteric modulation of human mGlu4 receptor assessed as potentiation of glutamate-induced calcium mobiliztion by cell based assay; type: functional; conditions: read-out: EC50
[4] = target: Metabotropic glutamate receptor 1 (Rattus norvegicus) (UniProt P23385); assay: Positive allosteric modulation of rat mGlu1 receptor assessed as potentiation of glutamate-induced calcium mobiliztion by cell based assay relative to glutamate; type: functional
Summary of the method: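 Rat mGlu1 WT calcium mobilization concentration-response curves. EC50 and % Glu Max were derived from the curves.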

[5] = target: T1, Metabotropic glutamate receptor 1; assay: Positive allosteric modulation of human mGlu1 receptor in HEK293 cells assessed as potentiation of glutamate-induced calcium mobiliztion at 10 uM by Fluo-4AM dye based fluorescence analysis; type: functional, cell-based
Target sequence in this assay (Q13255 19-1194 limits assumed): as above

[6] = target: T1, Metabotropic glutamate receptor 1; assay: Agonist activity at human mGlu1 receptor in HEK293 cells assessed as calcium mobilization at 10 uM by Fluo-4AM dye based fluorescence analysis; type: functional, cell-based
Target sequence in this assay (Q13255 19-1194 limits assumed): as above

[7] = target: Metabotropic glutamate receptor 5 (Homo sapiens) (UniProt P41594); assay: Positive allosteric modulation of mGlu5 receptor (unknown origin) assessed as potentiation of glutamate-induced response by cell-based assay
Summary of the method: (§1)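 Selectivity counterscreen at the other mGlu subtypes using the standard fold-shift paradigm. Compound was tested at 10 μM against the glutamate concentration-response curve, and the shift of that curve was read.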

[8] = target: Metabotropic glutamate receptor 6 (Homo sapiens) (UniProt O15303); assay: Positive allosteric modulation of mGlu6 receptor (unknown origin) assessed as potentiation of glutamate-induced response by cell-based assay; summary of the method: as §1
[9] = target: Metabotropic glutamate receptor 7 (Homo sapiens) (UniProt Q14831); assay: Positive allosteric modulation of mGlu7 receptor (unknown origin) assessed as potentiation of glutamate-induced response by cell-based assay; summary of the method: as §1
[10] = target: Metabotropic glutamate receptor 8 (Homo sapiens) (UniProt O00222); assay: Positive allosteric modulation of mGlu8 receptor (unknown origin) assessed as potentiation of glutamate-induced response by cell-based assay; summary of the method: as §1
[11] = Intrinsic clearance in human liver microsomes at 1 uM by LC-MS/MS analysis; type: ADME; conditions: read-out: CLH
Cytochrome P450 1A2 = target: T2, Cytochrome P450 1A2 (Homo sapiens, UniProt P05177); assay: Inhibition of CYP1A2 in human liver microsomes by LC-MS/MS analysis; type: ADME
T2 sequence (P05177 whole entry): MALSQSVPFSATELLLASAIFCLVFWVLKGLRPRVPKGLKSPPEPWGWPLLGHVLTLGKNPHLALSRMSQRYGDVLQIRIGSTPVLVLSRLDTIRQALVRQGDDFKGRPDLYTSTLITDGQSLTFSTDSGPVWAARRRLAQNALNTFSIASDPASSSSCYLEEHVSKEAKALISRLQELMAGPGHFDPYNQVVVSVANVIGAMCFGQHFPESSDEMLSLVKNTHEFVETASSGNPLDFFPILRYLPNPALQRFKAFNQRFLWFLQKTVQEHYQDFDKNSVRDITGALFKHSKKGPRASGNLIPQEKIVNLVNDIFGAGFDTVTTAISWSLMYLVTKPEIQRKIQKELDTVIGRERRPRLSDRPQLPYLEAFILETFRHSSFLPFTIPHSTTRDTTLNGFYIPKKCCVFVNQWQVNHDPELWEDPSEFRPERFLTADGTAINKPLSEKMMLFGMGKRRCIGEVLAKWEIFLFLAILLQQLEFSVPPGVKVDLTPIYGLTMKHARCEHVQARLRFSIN

Cytochrome P450 2C9 = Cytochrome P450 2C9 (Homo sapiens, UniProt P11712); assay: Inhibition of CYP2C9 in human liver microsomes by LC-MS/MS analysis; type: ADME
Cytochrome P450 3A4 = Cytochrome P450 3A4 (Homo sapiens, UniProt P08684); assay: Inhibition of CYP3A4 in human liver microsomes by LC-MS/MS analysis; type: ADME
[12] = system: Metabotropic glutamate receptor 1 (Homo sapiens), Q13255 [P729T]; assay: Agonist activity at human mGlu1 P729T mutant receptor expressed in HEK293 cells assessed as calcium mobilization at > 1 uM uM by Fluo-4AM dye based fluorescence analysis; type: functional, cell-based
[13] = system: Metabotropic glutamate receptor 1 (Homo sapiens), Q13255 [A683E]; assay: Agonist activity at human mGlu1 A683E mutant receptor expressed in HEK293 cells assessed as calcium mobilization at > 1 uM uM by Fluo-4AM dye based fluorescence analysis; type: functional, cell-based
[14] = system: Metabotropic glutamate receptor 1 (Homo sapiens), Q13255 [Y632H]; assay: Agonist activity at human mGlu1 Y632H mutant receptor expressed in HEK293 cells assessed as calcium mobilization at > 1 uM uM by Fluo-4AM dye based fluorescence analysis; type: functional, cell-based
Hippocampus = assay: Toxic epileptiform activity in C57BL/6 mouse CA3 region of hippocampus assessed as frequency of spike activity at 10 uM by electrophysiolgy method (reference value: 0.99 +/- 0.38 Hz); type: toxicity, tissue-based
Summary of the method: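 Mouse hippocampal slices with extracellular recording from the CA3 pyramidal cell body layer. Compound (10 μM) or DHPG (50 μM) was bath-applied, and the frequency of spontaneous spikes was compared with baseline. n = 6 per agent, paired t test.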

Mus musculus = assay: Toxicity in C57BL/6 mouse assessed as seizure activity at 100 mg/kg, ip administered as single dose measured for 3 hrs; type: organism-based; conditions: in vivo
Summary of the method: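 Male C57Bl/6 mice (25−30 g) dosed ip in 10% Tween 80 at 10 mL/kg: the mGlu5 ago-PAM at 1 or 3 mg/kg, the mGlu1 PAMs at 100 mg/kg. Behaviour was monitored continuously for 3 h and scored on a modified Racine scale (0−5).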

Brain = assay: Drug concentration in C57BL/6 mouse brain at 100 mg/kg, ip administered as single dose; type: ADME, organism-based; conditions: in vivo, read-out: Drug uptake
Homo sapiens = organism: Homo sapiens; assay: Intrinsic clearance in human hepatocytes at 1 uM by LC-MS/MS analysis; conditions: read-out: CLH
[15] = Half life in Sprague-Dawley rat at 0.2 mg/kg, iv by LC-MS/MS analysis; conditions: in vivo
[16] = Plasma clearance in Sprague-Dawley rat at 0.2 mg/kg, iv by LC-MS/MS analysis
[17] = Mean residence time in Sprague-Dawley rat at 0.2 mg/kg, iv by LC-MS/MS analysis; conditions: in vivo
[18] = Plasma concentration in Sprague-Dawley rat at 0.2 mg/kg, iv after 0.25 hrs by LC-MS/MS analysis
[19] = Drug concentration in Sprague-Dawley rat brain at 0.2 mg/kg, iv after 0.25 hrs by LC-MS/MS analysis; conditions: read-out: Drug uptake

Cytochrome P450 3A4, sequence (P08684 whole entry): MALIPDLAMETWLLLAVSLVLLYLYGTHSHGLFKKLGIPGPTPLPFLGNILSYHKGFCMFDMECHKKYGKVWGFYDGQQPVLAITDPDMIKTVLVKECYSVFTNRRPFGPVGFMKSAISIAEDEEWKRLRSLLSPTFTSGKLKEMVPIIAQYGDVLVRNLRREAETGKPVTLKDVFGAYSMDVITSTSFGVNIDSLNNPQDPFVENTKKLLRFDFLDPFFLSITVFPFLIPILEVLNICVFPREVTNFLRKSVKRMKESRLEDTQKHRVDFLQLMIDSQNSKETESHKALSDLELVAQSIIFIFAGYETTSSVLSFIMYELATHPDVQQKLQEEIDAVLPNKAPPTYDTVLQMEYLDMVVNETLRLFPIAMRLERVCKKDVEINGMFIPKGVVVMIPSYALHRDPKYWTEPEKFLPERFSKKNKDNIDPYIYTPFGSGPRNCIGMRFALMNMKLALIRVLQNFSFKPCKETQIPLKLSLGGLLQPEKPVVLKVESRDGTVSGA
Metabotropic glutamate receptor 7 (Homo sapiens), sequence (Q14831 whole entry): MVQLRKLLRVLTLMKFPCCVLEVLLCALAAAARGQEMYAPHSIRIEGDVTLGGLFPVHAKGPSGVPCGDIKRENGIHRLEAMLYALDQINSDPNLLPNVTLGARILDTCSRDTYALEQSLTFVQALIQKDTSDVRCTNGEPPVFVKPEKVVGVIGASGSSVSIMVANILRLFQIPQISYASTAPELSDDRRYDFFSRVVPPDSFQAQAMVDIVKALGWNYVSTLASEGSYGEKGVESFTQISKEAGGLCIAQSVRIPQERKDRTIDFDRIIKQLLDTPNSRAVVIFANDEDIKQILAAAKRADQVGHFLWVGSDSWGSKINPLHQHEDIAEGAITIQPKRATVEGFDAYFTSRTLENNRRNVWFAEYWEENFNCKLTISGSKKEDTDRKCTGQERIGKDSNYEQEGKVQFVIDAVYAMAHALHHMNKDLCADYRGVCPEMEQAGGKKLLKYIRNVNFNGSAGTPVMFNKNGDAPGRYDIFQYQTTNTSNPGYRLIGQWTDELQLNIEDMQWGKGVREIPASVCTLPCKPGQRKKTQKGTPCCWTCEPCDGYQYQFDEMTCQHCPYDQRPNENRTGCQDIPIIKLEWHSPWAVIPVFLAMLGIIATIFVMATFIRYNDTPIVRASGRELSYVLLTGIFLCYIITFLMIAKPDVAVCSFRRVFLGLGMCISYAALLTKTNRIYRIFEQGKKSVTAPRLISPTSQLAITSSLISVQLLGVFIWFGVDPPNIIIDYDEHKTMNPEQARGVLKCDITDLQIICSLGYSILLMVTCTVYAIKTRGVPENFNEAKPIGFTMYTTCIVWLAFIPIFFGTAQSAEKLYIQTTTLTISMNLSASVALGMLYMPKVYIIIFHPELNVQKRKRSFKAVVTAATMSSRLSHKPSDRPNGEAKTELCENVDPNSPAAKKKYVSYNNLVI
Cytochrome P450 2C9, sequence (P11712 whole entry): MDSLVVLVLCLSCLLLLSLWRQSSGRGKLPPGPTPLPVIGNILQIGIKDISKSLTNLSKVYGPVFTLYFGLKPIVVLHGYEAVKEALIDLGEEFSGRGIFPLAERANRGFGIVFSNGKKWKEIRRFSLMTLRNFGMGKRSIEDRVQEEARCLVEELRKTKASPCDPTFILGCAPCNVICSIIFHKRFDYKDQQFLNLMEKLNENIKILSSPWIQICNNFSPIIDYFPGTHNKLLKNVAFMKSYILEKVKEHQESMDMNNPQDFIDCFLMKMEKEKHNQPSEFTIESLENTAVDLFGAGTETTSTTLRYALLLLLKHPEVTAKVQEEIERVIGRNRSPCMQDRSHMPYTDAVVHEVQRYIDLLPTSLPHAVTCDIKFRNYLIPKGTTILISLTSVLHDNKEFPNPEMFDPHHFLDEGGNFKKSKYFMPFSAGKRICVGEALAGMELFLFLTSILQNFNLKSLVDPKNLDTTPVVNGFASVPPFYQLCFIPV
Metabotropic glutamate receptor 1 (Homo sapiens), Q13255 [Y632H], sequence (Q13255 whole entry Y632H): as the sequence (Q13255 whole entry) above, with Y632H counted along it
Metabotropic glutamate receptor 1 (Homo sapiens), Q13255 [A683E], sequence (Q13255 whole entry A683E): as the sequence (Q13255 whole entry) above, with A683E counted along it
Metabotropic glutamate receptor 1 (Homo sapiens), Q13255 [P729T], sequence (Q13255 whole entry P729T): as the sequence (Q13255 whole entry) above, with P729T counted along it

EC50 ([1]; read-out: EC50): 31.8 nM | EC50 ([1]; read-out: pEC50 (converted)): 32.4 nM | %max [2]: 98% | EC50 [3]: 1110 nM | %max [4]: 103% | fold change (FC) [5]: 11.4 | Activity [6]: 35% | fold change (FC) [7]: 2.7 | fold change (FC) [8]: 6.7 | fold change (FC) [9]: 7 | fold change (FC) [10]: < 2 | CLint scaled at 1 µM [11]: 3.1 mL/min/kg | IC50 (Cytochrome P450 1A2): 25200 nM | IC50 (Cytochrome P450 2C9): 6450 nM | IC50 (Cytochrome P450 3A4): > 30000 nM | Activity [12]: 40% | Activity [13]: 40% | Activity [14]: 40% | concentration (Brain): 9.2 µM | CLint scaled at 1 µM (Homo sapiens): 2.7 mL/min/kg | half-life [15]: 53.6 min | clearance [16]: 13.3 mL/min/kg | MRT [17]: 64.1 min | concentration at 0.25 h [18]: 200 ng/mL | concentration at 0.25 h [19]: 204 ng/mL
SMILES: Cc1ccoc1C(=O)Nc1ccc(N2C(=O)c3cccc(F)c3C2=O)c(Cl)c1
Activity (Hippocampus): 1.16 Hz | Activity (Mus musculus): Non-toxic
